Compound activity from PubChem.
GSTO1 counter: blocks human GSTO1 in RBBP9 counter-screen. recombinant GSTO1, activity-based probe fluorescence polarization. inhibition, % at 5.96 µM. P78417. 300,000 compounds, 1.1% hits;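 active means inhibition above the campaign mean inhibition plus 3 SD, cut at about 35% in these data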;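 further: 0% = GSTO1-1 with DMSO and 100% = wells lacking GSTO1-1 enzyme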
PP5 inh: blocks human protein phosphatase 5 activity. P53041. purified PP5c, OMFP substrate fluorescence. inhibition, % at 6.7 µM. 320,000 compounds, 0.18% hits. AID 1987;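 active means inhibition above the campaign's mean inhibition across all tested compounds plus 3 SD, cut at about 9.5% in these data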;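 further: 0% = DMSO only and 100% = 100 µM cantharidin control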
Target sequence (P53041 whole entry, looked up): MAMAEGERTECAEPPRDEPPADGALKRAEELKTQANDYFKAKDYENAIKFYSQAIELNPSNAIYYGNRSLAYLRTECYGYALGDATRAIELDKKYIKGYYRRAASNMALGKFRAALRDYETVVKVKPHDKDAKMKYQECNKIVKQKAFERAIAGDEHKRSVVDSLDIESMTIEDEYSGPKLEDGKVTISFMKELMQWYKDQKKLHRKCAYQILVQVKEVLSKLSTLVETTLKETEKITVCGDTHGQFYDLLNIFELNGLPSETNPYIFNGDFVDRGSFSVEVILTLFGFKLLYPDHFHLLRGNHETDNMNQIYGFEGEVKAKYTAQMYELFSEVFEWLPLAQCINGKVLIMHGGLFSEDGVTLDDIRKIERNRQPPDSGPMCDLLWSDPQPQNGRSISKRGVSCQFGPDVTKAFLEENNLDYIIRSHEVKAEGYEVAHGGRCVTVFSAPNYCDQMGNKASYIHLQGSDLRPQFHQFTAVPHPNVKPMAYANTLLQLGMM
PP1 counter: blocks human PP1-alpha phosphatase, a PP5 counter-screen; P62136; purified PP1alpha, OMFP fluorescence; inhibition, % at 6.7 µM; 320,000 compounds, 0.9% hits; AID 2235;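 active means inhibition above the mean inhibition of all tested compounds plus 3 SD, computed separately for each screening campaign, cut at about 15% in these data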
TDP2 inh: blocks human TDP2 phosphodiesterase activity; 370,000 compounds, 0.34% hits; O95551; recombinant TDP2, T5PNP hydrolysis, p-nitrophenol absorbance 415 nm; AID 720702; inhibition, % at 12.8 µM;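 active means inhibition above the mean of all tested compounds plus 3 SD, set per campaign, cut at about 25% in these data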;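 further: 0% = DMSO with enzyme and 100% = buffer with substrate but no TDP2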
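Read-out basis: percent inhibition. System: recombinant human TDP2. Buffer or medium: Mg2+-containing Tris-HCl buffer, pH 7.5. Repeats: single replicate. Timing: reaction 2 h, 37 °C. Benchmarks: high control without enzyme, low control DMSO plus TDP2. Probe or stimulus: 5 mM T5PNP. Doses: 12.8 µM only. Measured by: epi absorbance of p-nitrophenol freed from T5PNP by hydrolysis.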
Apaf-1 inh: human Apaf-1 inhibition | O14727 | AID 489030 | reconstituted apoptosome caspase-3 activity, DEVD-Rh110 fluorescence | 330,000 compounds, 0.71% hits | inhibition, % at 20 µM; active means inhibition of at least 40% at 20 µM;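 further: plate controls were DMSO wells for no effect and DEVD-CHO caspase inhibitor wells for full effect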
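detection = Rh110 fluorescence intensity | test system = biochemical Apaf-1 apoptosome reconstitution | also added = cytochrome c and DEVD-Rh110 substrate | schedule = 30 min plus 50 min, RT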
An asterisk follows results filed as active; · = no result given. Only some compounds are listed: those with a hit (about 2.1% of all), similar ones and a draw of the others.

SMILES	GSTO1 counter	PP5 inh	PP1 counter	TDP2 inh	Apaf-1 inh
O=C(COc1ccccc1)Nc1nnc(-c2ccccc2)o1	-2.0	1.3	15.4*	-0.6	0.9
CCc1cccc(NC(=S)Nc2cccc3ccccc23)c1	-3.7	2.4	4.9	-6.0	79.1*
CCOC(=O)CC[C@@]1(C(=O)OCC)C[C@@H](CC(=O)NCc2cccc3ccccc23)C(=O)N2CCCC=C21	·	·	·	1.2	·
C#CCOCCOCCOCCNc1nc(N2CCN(C(=O)[C@H](CCCCN)n3cc([C@@H](N)CC(C)C)nn3)CC2)nc(N2CCN(C(=O)[C@H](Cc3cc4ccccc4[nH]3)n3cc([C@@H](N)Cc4ccc(O)cc4)nn3)CC2)n1	5.0	3.8	17.0*	·	6.4
CCN(CC)CCCN1C(=O)C(O)=C(C(=O)c2ccco2)C1c1ccc(C)o1 (centres undefined)	8.0	2.0	-1.3	-3.5	-2.6
CCOC(=O)N1CCC2(CC1)C(C#N)=C(N)Oc1n[nH]c(CSc3ccc(C)cc3)c12	35.5*	2.0	-0.3	4.2	13.2
COc1ccc(/C=C(/CC(=O)NCc2ccc(Cl)cc2)c2nc3ccccc3s2)cc1	-1.8	1.7	15.5*	-4.6	16.1
COC(=O)C1=C(C)N(C)C(=NCc2cc(OC)c(OC)c(OC)c2)NC1c1cccc(F)c1 (centres undefined)	·	·	·	9.5	·
COc1ccc(C2CC(c3ccc(F)cc3)n3nc(NC(=O)c4ccco4)nc3N2)cc1 (centres undefined)	-7.7	-1.0	-1.8	-2.0	-3.9
CCOc1ccc2[nH]c3c(NCCc4ccc(OC)c(OC)c4)ncnc3c2c1	-18.1	0.2	0.2	1.3	-4.3
c1csc(Cc2nn3c(-c4ccncc4)nnc3s2)c1	-0.1	0.3	-0.8	6.9	77.5*
O=[N+]([O-])c1ccc(N2CCCCC2)nc1N1CCCCC1	6.5	3.0	2.4	-4.2	11.4
C=CCN1C(=O)[C@@H](CC(=O)NCc2ccc(OC)c(OC)c2)[C@]2(C(=O)OCC)CCCCC/C=C/12	·	·	·	-5.2	·
COC(=O)[C@]12C[C@H](CC(=O)N3CCN(C(=O)c4ccco4)CC3)C(=O)N(Cc3ccccc3)C1=C[C@H](C(C)C)O[C@@H]2C1CC1	·	·	·	-0.4	·
O=C1C2CCCN2c2ccc(S(=O)(=O)N3CCOCC3)cc2N1Cc1cccc(C(F)(F)F)c1 (centres undefined)	-10.6	1.2	30.0*	·	22.0
CCOC(=O)c1ccc(NC(=O)c2nc[nH]c2C(=O)N[C@@H](C)CO)cc1	·	·	·	10.7	·
COC(=O)c1c(C)oc2c1cc(NS(=O)(=O)c1ccc(C(=O)O)cc1)c1ccccc12	10.1	0.6	5.2	0.5	7.1
CC(C)c1cc(NC(=O)CCl)on1	104.3*	-2.2	-3.7	-4.9	-19.3
CC(C)(C)C(=O)NC1=NN(c2c(Cl)cc(Cl)cc2Cl)C(=O)C1	14.0	3.1	1.3	-0.6	67.6*
CC1OC(CC(=O)O)CC2=C1C(=O)c1c(O)cccc1C2=O (centres undefined)	·	·	·	33.8*	·
O=C(Nc1ccc(Cl)cc1)C1CCCN1S(=O)(=O)c1cccnc1 (centres undefined)	·	·	·	4.4	·
CCOc1ccc(NS(=O)(=O)c2ccc3[nH]cc(C(=O)NCC4CCCO4)c(=O)c3c2)cc1 (centres undefined)	18.9	5.8	-3.1	5.4	9.1
COc1cc(OC)c2cc(C(=O)N[C@H](C(=O)N3CCC[C@H]3C(=O)O)C(C)C)n(C)c2c1	3.2	3.7	0.5	1.7	-1.7
CN(CCCN1c2ccccc2CCc2ccccc21)CC(=O)c1ccc(Cl)cc1	3.2	-0.6	11.3	·	44.1*
CC1CCCCN1S(=O)(=O)c1ccc(C(=O)N(CCCN(C)C)c2nc3ccc(Br)cc3s2)cc1 (centres undefined)	-4.4	5.8	10.5	6.0	67.3*
Cc1ccc(NS(=O)(=O)c2ccc3c(c2)oc(=O)n3C)cc1C	36.8*	-1.0	-1.0	3.6	9.1
C#CCNC(=O)C[C@@H]1C(=O)N2CCCC3=C2[C@@]1(C(=O)OCC)CCC3	·	·	·	-1.4	·
N#CCCCc1cn(-c2ccc(-c3noc4c3C(=O)N(CC(=O)N3CCOCC3)CC4)cc2)nn1	·	·	·	0.4	·
O=C(Nc1ccccc1)Oc1ccc[nH]c1=O	13.2	-2.0	-4.3	10.8	60.6*
CCN(CC)S(=O)(=O)c1ccc(N/N=C/c2cc(OC)c(OC)cc2OC)nc1	2.5	-1.5	-1.3	-8.9	2.4
